Source: PMC7455490 (Science Advances, 2020)
Where no end group is shown, it is not given here. [ ]: non-standard residue; d: D form.

Assays:
[1] = test system: B16F10 tumor-bearing mice; test: In vivo distribution after topical application, fluorescence imaging; details: 10 μg per mouse, 1, 3 and 6 hours
How it was run: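 Mice were anaesthetized and dorsal skin depilated, then DiI-labelled peptide-modified vesicles were applied topically. Whole-body fluorescence was imaged. Tumors and major organs were collected for fluorescence imaging at 6 hours after application.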

B16F10 cells [2] = test: qRT-PCR gene levels in treated B16F10 cells; type: cell-based, mouse; details: B16F10, + NIR, n = 3
B16F10 cells [3] = test: WB protein levels in treated B16F10 cells or their derived OMVs; type: cell-based, mouse; details: B16F10, + NIR (Fig. 4G)
[4] = Photothermal response to NIR irritation; type: physicochemical; details: 1 μg/ml, 808 nm NIR 2 W/cm^2 for 3 min, n = 3
[5] = test system: B16F10 melanoma in C57BL/6 mice; test: Antitumor performance, second wave; type: in vivo; details: NIR 0.6 W/cm^2, within 3 min, thermographic imaging
How it was run: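 B16F10 cells (3 × 10^6 per mouse) implanted s.c. in right flank of C57BL/6 mice; treatment began at 100 mm3 tumors. Groups (n = 6) got topical ICG-loaded test formulations (0.5 mg OMV/kg). Unabsorbed material was wiped off at 12 h, then the whole tumor was irradiated under anaesthesia at 808 nm, 0.6 W/cm2, 3 min. Tumor sections: TUNEL with proteinase K (20 μg/ml), fluorescein-dUTP 90 min, DAPI counterstain, confocal imaging. Also Fontana-Masson melanin stain, and IHC for cleaved caspase 3, CD63 and S100-β with HRP secondaries and hematoxylin counterstain.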

[6] = test system: dorsal skin of C57BL/6 mice; test: Skin penetration test, fluorescence in skin slices; type: in vivo; details: topical, 10 μg per mouse, 6 hours, fluorescence microscopy
How it was run: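 C57BL/6 mice, 4 weeks old, were anaesthetised and had their dorsal skin depilated. Once skin had restored full function, GFP-labelled test vesicles or free FITC-BSA were applied topically. After 6 h the mice were killed by cervical dislocation, and treated dorsal skin was collected, washed, paraffin-embedded and cut into 6 μm sections. Penetration depth was observed by fluorescence microscopy.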

L02 cells = test: Peptide binding by flow cytometry, L02; type: cell-based, human; details: 5 μM peptide, 2 hours, low αvβ3 expression
How it was run: (§1)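 Cells were grown in DMEM with 10% FBS and penicillin/streptomycin at 37°C, 5% CO2. They were seeded at 10^6 per well and cultured 24 h at 37°C. Then 5 μM test peptide was added for 2 h. Cells were washed twice with 4°C PBS, and intracellular fluorescence intensity was read by flow cytometry.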

B16F10 cells [7] = test: Peptide binding by flow cytometry, B16F10; type: cell-based, mouse; details: 5 μM peptide, 2 hours, compared with L02 cells
How it was run: as §1

[8] = Bioactivity of TRAIL at high temperatures; details: 55 and 60°C, n = 3
[9] = Transdermal delivery of TRAIL, Franz diffusion cells; type: in vitro ADME, mice; details: C57BL/6 mouse skin, ELISA, n = 3
How it was run: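 Excised C57BL/6 mouse skin was mounted in Franz diffusion cells, with vesicle suspensions (1 μg/ml) in the donor cell. Receptor samples were withdrawn at 0.5, 1, 2, 4, 8, 10 and 24 h and replaced with fresh PBS. TRAIL in the receptor samples was quantified by ELISA.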

[10] = target: human recombinant αvβ3 integrin (R&D Systems), NT-647 labelled (human) (UniProt P06756); test: MST
[11] = target: αvβ3 integrin on B16F10 melanoma cells (mouse (endogenous in B16F10), UniProt P43406 31-1044; O54890 26-787); test: flow cytometry on cells
αvβ3 integrin on B16F10 melanoma cells, sequence (P43406 31-1044, chain 1 of 2): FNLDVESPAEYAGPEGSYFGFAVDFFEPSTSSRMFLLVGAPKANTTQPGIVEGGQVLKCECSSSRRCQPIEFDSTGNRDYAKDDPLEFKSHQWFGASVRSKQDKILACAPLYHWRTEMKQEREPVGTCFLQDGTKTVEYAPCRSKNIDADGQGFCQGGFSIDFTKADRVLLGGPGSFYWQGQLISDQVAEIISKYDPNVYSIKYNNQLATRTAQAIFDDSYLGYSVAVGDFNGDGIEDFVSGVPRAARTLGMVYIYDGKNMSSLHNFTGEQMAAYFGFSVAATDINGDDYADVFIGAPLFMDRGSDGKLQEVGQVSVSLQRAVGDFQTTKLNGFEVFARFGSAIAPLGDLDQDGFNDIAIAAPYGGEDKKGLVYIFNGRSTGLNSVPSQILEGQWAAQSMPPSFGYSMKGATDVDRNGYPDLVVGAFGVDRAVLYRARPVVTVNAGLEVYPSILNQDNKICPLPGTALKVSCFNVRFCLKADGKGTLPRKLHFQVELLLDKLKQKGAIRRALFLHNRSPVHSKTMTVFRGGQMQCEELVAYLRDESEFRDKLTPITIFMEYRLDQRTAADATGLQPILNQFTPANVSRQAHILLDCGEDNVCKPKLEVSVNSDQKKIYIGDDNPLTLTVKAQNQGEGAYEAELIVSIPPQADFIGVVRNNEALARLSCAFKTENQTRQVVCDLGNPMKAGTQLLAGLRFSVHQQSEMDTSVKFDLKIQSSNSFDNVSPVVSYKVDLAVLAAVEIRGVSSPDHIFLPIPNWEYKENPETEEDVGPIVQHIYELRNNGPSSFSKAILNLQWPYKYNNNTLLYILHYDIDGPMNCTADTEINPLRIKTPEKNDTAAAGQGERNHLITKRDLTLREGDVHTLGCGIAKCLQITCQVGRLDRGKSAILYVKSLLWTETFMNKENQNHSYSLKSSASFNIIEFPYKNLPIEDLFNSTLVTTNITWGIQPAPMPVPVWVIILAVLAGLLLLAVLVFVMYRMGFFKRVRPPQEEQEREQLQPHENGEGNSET
αvβ3 integrin on B16F10 melanoma cells, sequence (O54890 26-787, chain 2 of 2): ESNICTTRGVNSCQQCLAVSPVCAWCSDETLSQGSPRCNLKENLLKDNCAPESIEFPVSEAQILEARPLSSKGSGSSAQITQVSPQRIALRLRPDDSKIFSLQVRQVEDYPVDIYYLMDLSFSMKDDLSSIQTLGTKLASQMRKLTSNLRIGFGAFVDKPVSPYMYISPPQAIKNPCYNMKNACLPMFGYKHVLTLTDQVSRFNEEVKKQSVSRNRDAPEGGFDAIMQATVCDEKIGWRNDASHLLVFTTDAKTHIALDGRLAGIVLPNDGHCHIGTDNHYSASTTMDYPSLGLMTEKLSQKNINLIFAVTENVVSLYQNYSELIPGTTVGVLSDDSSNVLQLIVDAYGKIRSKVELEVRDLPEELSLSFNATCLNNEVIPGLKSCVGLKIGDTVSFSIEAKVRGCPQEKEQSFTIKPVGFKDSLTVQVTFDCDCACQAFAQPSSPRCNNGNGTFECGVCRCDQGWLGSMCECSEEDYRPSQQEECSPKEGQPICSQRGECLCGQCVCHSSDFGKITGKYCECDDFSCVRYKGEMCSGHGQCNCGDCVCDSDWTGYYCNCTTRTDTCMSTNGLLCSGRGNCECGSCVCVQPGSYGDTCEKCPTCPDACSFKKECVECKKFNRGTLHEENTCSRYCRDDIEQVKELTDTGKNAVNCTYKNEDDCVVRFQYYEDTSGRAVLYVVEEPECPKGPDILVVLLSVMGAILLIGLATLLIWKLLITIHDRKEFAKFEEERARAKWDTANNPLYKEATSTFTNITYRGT

With CCCCCCCCCCCCCCCCCCN1C(=CC=CC2=[N+](CCCCCCCCCCCCCCCCCC)c3ccccc3C2(C)C)C(C)(C)c2ccccc21.[O-][Cl+3]([O-])([O-])[O-] [Dil, 1,1′-dioctadecyl-3,3,3′,3′-tetramethylindocarbocyanine perchlorate] the “fluorescence at tumor site after topical application” value [1] was “Low fluorescent signal”.

For CC1(C)C(/C=C/C=C/C=C/C=C2\N(CCCCS(=O)(=O)O)c3ccc4ccccc4c3C2(C)C)=[N+](CCCCS(=O)(=O)[O-])c2ccc3ccccc3c21 [ICG, indocyanine green], the “c-FLIP mRNA level, decreased to” value (B16F10 cells [2]) was 63%, the “survivin mRNA level, decreased to” value (B16F10 cells [2]) was 56% and the “increase of cleaved caspase 3 level” value (B16F10 cells [3]) was 2.4 fold. For the same molecule, the “increase of cleaved caspase 8 level” value (B16F10 cells [3]) was 3.3 fold, the “temperature reached from 25°C upon NIR irritation” value [4] was 35 °C and the “temperature of tumor sites” value [5] was “around 32 °C”.

In the case of “FITC-BSA: fluorescein isothiocyanate (FITC)–labeled bovine serum albumin”, the “penetration through SC, fluorescence in skin slices” value [6] is reported as “incapable of penetrating through SC”.

For “RhB-RGP: rhodamine B–labeled RGP (RW[code r]NMGGGGIVRRADRAAVP; also: rhodamine B label, position not given here)”, the “binding to L02 cells” value (L02 cells) was “weak binding” and the “binding to B16F10 cells” value (B16F10 cells [7]) was “significantly enhanced”.

With “TRAIL: Recombinant human tumor necrosis factor related apoptosis-inducing ligand” the “bioactivity of TRAIL at high temperatures” value [8] was “No loss of bioactivity” and the “transdermal amount of TRAIL” value [9] was “too low to be detected”.

RWRNMGGGGIVRRADRAAVP (not fully specified (residue 3); printed as RWrNMGGGGIVRRADRAAVP) [RGP (RWr…), αvβ3 integrin-specific peptide] showed a Kd [10] of 1.54 nM.

With RW[code r]NMGGGGIVRRADRAAVP (also: rhodamine B label, position not given here) [rhodamine B-labeled RGP (RhB-RGP)] the “fold fluorescence intensity against RhB-RGD” value [11] was 6.3 fold.
